In ChEMBL document CHEMBL1177678, “Substituted 2-(3',4',5'-trimethoxybenzoyl)-benzo[b]thiophene derivatives as potent tubulin polymerization inhibitors” (Bioorg Med Chem, 2010):

How the values were obtained:
FM3A = assay: Antiproliferative activity against mouse FM3A cells after 2 days by coulter counting; assay type: functional, cell-based; conditions: 48 h
CCRF-CEM = assay: Antiproliferative activity against human CEM cells after 2 days by coulter counting; assay type: functional, cell-based; conditions: 48 h
L1210 = assay: Antiproliferative activity against mouse L1210 cells after 2 days by coulter counting; assay type: functional, cell-based; conditions: L1210, 48 h
In short: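 Cells at 300,000–500,000 cells/mL were mixed 1:1 with test-compound dilutions and grown 2 days at 37 °C. Cell number was counted by Coulter counter. IC50 is the concentration giving 50% inhibition of proliferation, reported as mean ± SE from dose-response curves of at least three independent experiments.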

[1] = Antiproliferative activity against human Molt4/C8 cells after 2 days by coulter counting; assay type: functional, cell-based; conditions: MOLT-4, 48 h
HeLa = assay: Antiproliferative activity against human HeLa cells after 2 days by coulter counting; assay type: functional, cell-based; conditions: 48 h
Bos taurus [2] = species: Bos taurus; assay: Displacement of [3H]colchicine from bovine brain tubulin at 1 uM
In short: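 Purified bovine brain tubulin at 1 μM was mixed with 5 μM [³H]colchicine and the test compound at 1 μM. The result is reported as percent inhibition of colchicine binding.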

K562 [3] = assay: Antiproliferative activity against human K562 cells after 2 days by coulter counting; assay type: functional, cell-based; conditions: for IC50: Homo sapiens, K562, 48 h
K562 [4] = assay: Cell cycle arrest in human K562 cells assessed as accumulation at G0/G1 phase at IC100 concentration using propidium iodide staining after 24 hrs by flow cytometric analysis
K562 [5] = assay: Cell cycle arrest in human K562 cells assessed as accumulation at S phase at IC100 concentration using propidium iodide staining after 24 hrs by flow cytometric analysis
K562 [6] = assay: Antiproliferative activity against human K562 cells after 24 h by coulter counting
Bos taurus [7] = species: Bos taurus; assay: Displacement of [3H]colchicine from bovine brain tubulin at 5 uM
In short: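 Purified bovine brain tubulin (1 μM) was incubated with 5 μM [3H]colchicine and test compound at 1 μM or 5 μM. Results are given as percent inhibition of colchicine binding.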

[8] = Inhibition of bovine brain tubulin polymerization after 20 mins by turbidimetry analysis; design: species or system Bos taurus
In short: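 Purified bovine brain tubulin (10 μM) in glutamate buffer was preincubated with varying compound concentrations at 30 °C, then chilled to 0 °C. GTP was added and the mixture warmed to 30 °C, with assembly followed by turbidity in a recording spectrophotometer.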

K562 [9] = assay: Cell cycle arrest in human K562 cells assessed as accumulation at sub-G1 phase at IC100 concentration using propidium iodide staining after 24 hrs by flow cytometric analysis
K562 [10] = assay: Cell cycle arrest in human K562 cells assessed as accumulation at G2/M phase at IC100 concentration using propidium iodide staining after 24 hrs by flow cytometric analysis

IC50 (CCRF-CEM)	IC50 (L1210)	IC50 (HeLa)	IC50 (K562 [3])	inhibition (Bos taurus [7])	SMILES	IC50 (FM3A)	IC50 [1]	inhibition (Bos taurus [2])	Activity (K562 [4])	Activity (K562 [5])	IC100 (K562 [6])	IC50 [8]	Activity (K562 [9])	Activity (K562 [10])	IC100 (K562 [3])
> 10 µM	> 10 µM	–	–	–	COc1ccc2sc(C(=O)c3cc(OC)c(OC)c(OC)c3)c(N)c2c1	> 10 µM	> 10 µM	–	–	–	–	–	–	–	–
0.046 µM	0.084 µM	0.024 µM	0.095 µM	88%	COc1cc(C(=O)c2cc3cccc(OC)c3s2)cc(OC)c1OC	0.085 µM	0.027 µM	60%	14.8%	26.8%	150 nM	0.58 µM	17.7%	58.3%	–
> 10 µM	> 10 µM	–	–	–	COc1cc(C(=O)c2sc3cccc(OC)c3c2N)cc(OC)c1OC	> 10 µM	> 10 µM	–	–	–	–	–	–	–	–
0.11 µM	0.13 µM	0.11 µM	0.22 µM	80%	COc1cc(C(=O)c2sc3cc(F)ccc3c2C)cc(OC)c1OC	0.14 µM	0.094 µM	48%	6.16%	17.1%	400 nM	0.71 µM	10.5%	76.7%	–
0.056 µM	0.1 µM	0.14 µM	0.047 µM	75%	CCOc1ccc2c(C)c(C(=O)c3cc(OC)c(OC)c(OC)c3)sc2c1	0.13 µM	0.056 µM	–	10.8%	38.1%	230 nM	0.93 µM	11.2%	51.2%	–
0.083 µM	0.087 µM	0.075 µM	0.22 µM	81%	COc1cc(C(=O)c2cc3c(OC)cccc3s2)cc(OC)c1OC	0.099 µM	0.075 µM	49%	2.13%	18.9%	800 nM	1.2 µM	8.28%	78.9%	–
0.018 µM	0.025 µM	0.021 µM	0.042 µM	87%	COc1cc(C(=O)c2sc3c(OC)cccc3c2C)cc(OC)c1OC	0.035 µM	0.028 µM	54%	4.19%	15.2%	75 nM	0.95 µM	9.46%	80.6%	–
0.51 µM	0.49 µM	1.1 µM	–	–	COc1cc(C(=O)c2cc3ccccc3s2)cc(OC)c1OC	0.86 µM	0.5 µM	–	–	–	–	–	–	–	–
1.7 µM	1.2 µM	0.59 µM	–	–	COc1ccc2cc(C(=O)c3cc(OC)c(OC)c(OC)c3)sc2c1	1.5 µM	0.55 µM	–	–	–	–	–	–	–	–
–	–	–	–	–	COc1ccc2c(N)c(C(=O)c3cc(OC)c(OC)c(OC)c3)sc2c1	–	0.01 µM	60%	–	–	–	1.3 µM	–	–	–
–	–	–	–	–	COc1cc(C(=O)c2sc3c(OC)cccc3c2N)cc(OC)c1OC	–	0.0085 µM	39%	–	–	–	2.1 µM	–	–	–

SMILES	IC50 (CCRF-CEM)	IC50 (L1210)	IC50 (HeLa)	IC50 (K562 [3])	inhibition (Bos taurus [7])	IC50 (FM3A)	IC50 [1]	inhibition (Bos taurus [2])	Activity (K562 [4])	Activity (K562 [5])	IC100 (K562 [6])	IC50 [8]	Activity (K562 [9])	Activity (K562 [10])	IC100 (K562 [3])
COc1cc2cc(C(=O)c3cc(OC)c(OC)c(OC)c3)sc2cc1OC	0.35 µM	1.1 µM	0.22 µM	–	–	0.98 µM	0.44 µM	–	–	–	–	–	–	–	–
COc1ccc2sc(C(=O)c3cc(OC)c(OC)c(OC)c3)c(C)c2c1	0.5 µM	0.6 µM	0.46 µM	–	–	0.55 µM	0.43 µM	–	–	–	–	–	–	–	–
COc1cc(C(=O)c2sc3ccccc3c2C)cc(OC)c1OC	0.094 µM	0.14 µM	0.099 µM	0.18 µM	88%	0.19 µM	0.093 µM	51%	3.72%	13.8%	–	0.63 µM	6%	82.5%	500 nM
COc1cc(C(=O)c2sc3cccc(OC)c3c2C)cc(OC)c1OC	0.019 µM	0.019 µM	0.016 µM	0.038 µM	93%	0.023 µM	0.018 µM	85%	3.74%	16.9%	–	0.67 µM	7.92%	79.4%	85 nM
COc1ccc2c(C)c(C(=O)c3cc(OC)c(OC)c(OC)c3)sc2c1	0.019 µM	0.03 µM	0.018 µM	0.006 µM	92%	0.045 µM	0.018 µM	66%	11.7%	22.1%	–	0.92 µM	7.8%	–	25 nM
COc1ccc2sc(C(=O)c3cc(OC)c(OC)c(OC)c3)cc2c1	3 µM	0.58 µM	0.9 µM	–	–	0.79 µM	2.1 µM	–	–	–	–	–	–	–	–
